The values below come from ChEMBL document CHEMBL1146951, “Structure-guided identification of novel VEGFR-2 kinase inhibitors via solution phase parallel synthesis” (Bioorg Med Chem Lett, 2006).

Active and inactive are the calls of the source. No cut-off for these calls is given here. Some results are limits rather than exact numbers.

In assay [1] the target is T1, Vascular endothelial growth factor receptor 2 (Homo sapiens, UniProt P35968). Put plainly: Inhibition of VEGFR2 at 1 uM. A digest of the protocol:
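Kinase activity of baculovirus-expressed human VEGFR2 enzyme.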

Assay [2] addresses T2, Vascular endothelial growth factor receptor (Homo sapiens) (UniProt P17948+P35916+P35968). Put plainly: Inhibition of microvessel growth in rat aortic ring at 100 nM. The assay is classed as functional, tissue-based. The note with it: Aorta, target entry is the homologue from another species. An outline of the steps: (§1)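 Rat aortic ring explants were cultured in serum-free collagen gel in serum-free MCDB 131 medium without exogenous VEGF. Microvessel sprouting was scored at peak growth (day 8) as percent inhibition relative to untreated controls. n = 8 replicates per concentration; inter-assay variability <10%. Statistics by Student Newman–Keuls test.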

The target in assay [3] is T2, Vascular endothelial growth factor receptor (Homo sapiens). Put plainly: Inhibition of microvessel growth in rat aortic ring at 400 nM. The assay is classed as functional, tissue-based. Conditions: Aorta, target entry is the homologue from another species. An outline of the steps:
as §1

Assay [4] shares this target. Put plainly: Inhibition of microvessel growth in rat aortic ring at 4 nM. The assay is classed as functional, tissue-based. Conditions: Aorta, target entry is the homologue from another species. An outline of the steps:
as §1

Assay [5] addresses T1, Vascular endothelial growth factor receptor 2. Put plainly: Inhibition of VEGFR2.
For assay [6], the target named is High affinity nerve growth factor receptor (Homo sapiens) (UniProt P04629). Put plainly: Inhibition of TrkA at 1 uM.
Chain of High affinity nerve growth factor receptor (Homo sapiens) (P04629 33-796 limits assumed): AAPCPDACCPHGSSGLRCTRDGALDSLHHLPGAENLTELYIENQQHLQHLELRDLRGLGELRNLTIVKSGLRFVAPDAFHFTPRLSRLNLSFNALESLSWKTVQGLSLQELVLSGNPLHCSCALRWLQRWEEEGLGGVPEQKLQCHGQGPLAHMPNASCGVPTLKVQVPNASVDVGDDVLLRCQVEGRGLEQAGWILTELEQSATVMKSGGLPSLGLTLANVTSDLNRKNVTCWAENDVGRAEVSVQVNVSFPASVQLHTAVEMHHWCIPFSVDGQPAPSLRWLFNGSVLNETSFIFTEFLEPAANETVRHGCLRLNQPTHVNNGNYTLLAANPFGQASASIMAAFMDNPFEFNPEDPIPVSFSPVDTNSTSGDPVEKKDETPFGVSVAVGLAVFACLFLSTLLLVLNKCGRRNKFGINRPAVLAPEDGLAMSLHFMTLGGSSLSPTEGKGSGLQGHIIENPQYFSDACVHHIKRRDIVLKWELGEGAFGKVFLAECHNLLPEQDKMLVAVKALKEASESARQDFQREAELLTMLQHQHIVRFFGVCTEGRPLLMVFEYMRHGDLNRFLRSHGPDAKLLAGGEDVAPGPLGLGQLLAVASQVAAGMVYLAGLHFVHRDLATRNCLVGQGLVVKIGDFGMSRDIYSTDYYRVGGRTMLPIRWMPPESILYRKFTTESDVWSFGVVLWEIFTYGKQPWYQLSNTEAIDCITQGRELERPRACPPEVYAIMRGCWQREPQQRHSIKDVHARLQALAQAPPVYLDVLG
The subject of a further assay is SVR. Put plainly: Antitumor efficacy against SVR cells in nude mice at 30 mg/kg, po. Conditions: Mus musculus. Details: dose 30 mg/kg. The assay is classed as functional, organism-based. A digest of the protocol: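 SVR murine angiosarcoma cells implanted in the right flank of female athymic nude mice. On day 5 post-implantation, once tumors were palpable, mice were randomized (n = 8–10). Dosing was 30 mg/kg/dose orally twice a day for 10 days in Tween:PG 1:1 vehicle. Tumor growth was compared with vehicle-treated controls.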

The target in assay [7] is Cyclin-dependent kinase 1/cyclin B1 (Homo sapiens, UniProt P06493). Put plainly: Inhibition of CDK1/CyclinB1. The assay is classed as protein-complex assay.
The target in assay [8] is Vascular endothelial growth factor receptor 1 (Homo sapiens) (UniProt P17948). Put plainly: Inhibition of VEGFR1 at 300 nM.
Chain of Vascular endothelial growth factor receptor 1 (Homo sapiens) (P17948 whole entry): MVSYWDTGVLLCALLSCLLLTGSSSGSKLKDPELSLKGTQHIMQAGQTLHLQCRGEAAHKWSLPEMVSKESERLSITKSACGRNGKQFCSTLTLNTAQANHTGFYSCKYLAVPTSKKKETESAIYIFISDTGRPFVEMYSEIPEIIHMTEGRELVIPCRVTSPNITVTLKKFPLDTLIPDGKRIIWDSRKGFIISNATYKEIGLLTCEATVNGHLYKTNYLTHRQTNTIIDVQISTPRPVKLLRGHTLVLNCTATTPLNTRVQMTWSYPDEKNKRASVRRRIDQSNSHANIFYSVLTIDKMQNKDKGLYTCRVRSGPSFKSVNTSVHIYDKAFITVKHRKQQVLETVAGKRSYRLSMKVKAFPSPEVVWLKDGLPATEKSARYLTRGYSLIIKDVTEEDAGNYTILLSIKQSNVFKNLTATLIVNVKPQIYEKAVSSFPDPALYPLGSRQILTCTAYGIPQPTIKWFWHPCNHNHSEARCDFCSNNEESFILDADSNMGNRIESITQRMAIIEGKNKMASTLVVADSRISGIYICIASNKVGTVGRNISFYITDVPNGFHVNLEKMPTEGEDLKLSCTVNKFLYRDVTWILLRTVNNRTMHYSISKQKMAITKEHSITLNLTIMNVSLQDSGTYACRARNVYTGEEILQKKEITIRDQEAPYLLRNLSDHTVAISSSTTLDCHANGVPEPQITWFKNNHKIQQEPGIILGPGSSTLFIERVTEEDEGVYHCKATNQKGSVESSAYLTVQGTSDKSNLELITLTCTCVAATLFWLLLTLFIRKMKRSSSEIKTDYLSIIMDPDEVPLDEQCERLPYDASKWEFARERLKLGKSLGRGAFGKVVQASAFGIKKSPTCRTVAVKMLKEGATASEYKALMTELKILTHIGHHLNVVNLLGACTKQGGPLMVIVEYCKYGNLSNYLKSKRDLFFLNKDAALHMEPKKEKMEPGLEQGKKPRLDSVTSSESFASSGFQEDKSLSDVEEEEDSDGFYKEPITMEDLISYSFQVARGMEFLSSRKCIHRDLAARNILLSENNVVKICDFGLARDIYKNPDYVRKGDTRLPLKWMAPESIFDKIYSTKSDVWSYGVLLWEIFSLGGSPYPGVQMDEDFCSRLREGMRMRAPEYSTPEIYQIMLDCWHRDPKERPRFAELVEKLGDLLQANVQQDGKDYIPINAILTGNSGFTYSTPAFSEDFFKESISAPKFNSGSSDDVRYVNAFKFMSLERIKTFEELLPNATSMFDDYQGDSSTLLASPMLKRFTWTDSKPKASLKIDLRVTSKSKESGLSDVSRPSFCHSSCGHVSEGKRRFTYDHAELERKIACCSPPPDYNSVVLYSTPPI
The target in assay [9] is Protein kinase C (PKC) (Homo sapiens) (UniProt O94806+P41743+P17252+P05129+Q05655+P05771+Q05513+Q02156+P24723+Q15139+Q04759). Put plainly: Inhibition of PKC at 1 uM. The assay is classed as protein assay.
Assay [10] deals with T2, Vascular endothelial growth factor receptor (Homo sapiens). Put plainly: Inhibition of microvessel growth in rat aortic ring at 40 nM. The assay is classed as functional, tissue-based. Conditions: Aorta, target entry is the homologue from another species. A digest of the protocol: as §1
In assay [11] the target is Vascular endothelial growth factor receptor 3 (Homo sapiens) (UniProt P35916). Put plainly: Inhibition of VEGFR3 at 300 nM.
Chain of Vascular endothelial growth factor receptor 3 (Homo sapiens) (P35916 whole entry): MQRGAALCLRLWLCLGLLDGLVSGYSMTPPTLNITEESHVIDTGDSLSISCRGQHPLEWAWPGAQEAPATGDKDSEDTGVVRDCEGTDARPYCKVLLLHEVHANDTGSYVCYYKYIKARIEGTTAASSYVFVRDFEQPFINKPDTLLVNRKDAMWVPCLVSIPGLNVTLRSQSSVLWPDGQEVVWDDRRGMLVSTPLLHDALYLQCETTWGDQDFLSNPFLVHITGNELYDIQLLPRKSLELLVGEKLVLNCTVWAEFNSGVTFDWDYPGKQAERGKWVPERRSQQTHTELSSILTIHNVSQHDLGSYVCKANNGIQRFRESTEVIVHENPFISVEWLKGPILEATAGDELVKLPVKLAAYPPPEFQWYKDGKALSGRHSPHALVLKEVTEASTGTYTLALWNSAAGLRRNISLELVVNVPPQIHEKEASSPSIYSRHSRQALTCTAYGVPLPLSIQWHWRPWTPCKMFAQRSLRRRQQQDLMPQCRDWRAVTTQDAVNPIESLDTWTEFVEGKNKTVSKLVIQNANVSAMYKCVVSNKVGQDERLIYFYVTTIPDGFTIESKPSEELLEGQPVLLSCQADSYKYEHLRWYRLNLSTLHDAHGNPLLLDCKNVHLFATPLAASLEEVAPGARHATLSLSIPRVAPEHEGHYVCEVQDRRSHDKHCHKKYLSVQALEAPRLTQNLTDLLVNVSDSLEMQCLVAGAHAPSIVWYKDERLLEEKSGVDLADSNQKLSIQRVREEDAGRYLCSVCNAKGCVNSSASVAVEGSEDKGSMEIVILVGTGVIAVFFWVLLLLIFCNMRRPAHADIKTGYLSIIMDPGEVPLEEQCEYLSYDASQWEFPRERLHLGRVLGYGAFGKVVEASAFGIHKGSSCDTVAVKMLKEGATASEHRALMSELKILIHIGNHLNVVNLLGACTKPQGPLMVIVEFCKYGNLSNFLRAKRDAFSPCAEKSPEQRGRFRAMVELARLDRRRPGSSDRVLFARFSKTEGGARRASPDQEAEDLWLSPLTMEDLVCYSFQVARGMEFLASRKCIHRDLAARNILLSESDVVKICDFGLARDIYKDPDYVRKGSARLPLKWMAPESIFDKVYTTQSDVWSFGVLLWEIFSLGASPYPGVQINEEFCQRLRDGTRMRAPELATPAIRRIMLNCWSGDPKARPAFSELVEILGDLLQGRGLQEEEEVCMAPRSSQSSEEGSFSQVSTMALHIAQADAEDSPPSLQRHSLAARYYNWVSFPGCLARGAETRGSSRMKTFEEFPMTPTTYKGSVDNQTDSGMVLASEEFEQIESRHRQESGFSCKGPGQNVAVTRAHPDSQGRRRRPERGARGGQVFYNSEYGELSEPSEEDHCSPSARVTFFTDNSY

T2 sequence (P17948 whole entry, looked up): as the sequence (P17948 whole entry) above
T2 sequence (P35916 whole entry, looked up): as the sequence (P35916 whole entry) above
T2 sequence (P35968 whole entry, looked up): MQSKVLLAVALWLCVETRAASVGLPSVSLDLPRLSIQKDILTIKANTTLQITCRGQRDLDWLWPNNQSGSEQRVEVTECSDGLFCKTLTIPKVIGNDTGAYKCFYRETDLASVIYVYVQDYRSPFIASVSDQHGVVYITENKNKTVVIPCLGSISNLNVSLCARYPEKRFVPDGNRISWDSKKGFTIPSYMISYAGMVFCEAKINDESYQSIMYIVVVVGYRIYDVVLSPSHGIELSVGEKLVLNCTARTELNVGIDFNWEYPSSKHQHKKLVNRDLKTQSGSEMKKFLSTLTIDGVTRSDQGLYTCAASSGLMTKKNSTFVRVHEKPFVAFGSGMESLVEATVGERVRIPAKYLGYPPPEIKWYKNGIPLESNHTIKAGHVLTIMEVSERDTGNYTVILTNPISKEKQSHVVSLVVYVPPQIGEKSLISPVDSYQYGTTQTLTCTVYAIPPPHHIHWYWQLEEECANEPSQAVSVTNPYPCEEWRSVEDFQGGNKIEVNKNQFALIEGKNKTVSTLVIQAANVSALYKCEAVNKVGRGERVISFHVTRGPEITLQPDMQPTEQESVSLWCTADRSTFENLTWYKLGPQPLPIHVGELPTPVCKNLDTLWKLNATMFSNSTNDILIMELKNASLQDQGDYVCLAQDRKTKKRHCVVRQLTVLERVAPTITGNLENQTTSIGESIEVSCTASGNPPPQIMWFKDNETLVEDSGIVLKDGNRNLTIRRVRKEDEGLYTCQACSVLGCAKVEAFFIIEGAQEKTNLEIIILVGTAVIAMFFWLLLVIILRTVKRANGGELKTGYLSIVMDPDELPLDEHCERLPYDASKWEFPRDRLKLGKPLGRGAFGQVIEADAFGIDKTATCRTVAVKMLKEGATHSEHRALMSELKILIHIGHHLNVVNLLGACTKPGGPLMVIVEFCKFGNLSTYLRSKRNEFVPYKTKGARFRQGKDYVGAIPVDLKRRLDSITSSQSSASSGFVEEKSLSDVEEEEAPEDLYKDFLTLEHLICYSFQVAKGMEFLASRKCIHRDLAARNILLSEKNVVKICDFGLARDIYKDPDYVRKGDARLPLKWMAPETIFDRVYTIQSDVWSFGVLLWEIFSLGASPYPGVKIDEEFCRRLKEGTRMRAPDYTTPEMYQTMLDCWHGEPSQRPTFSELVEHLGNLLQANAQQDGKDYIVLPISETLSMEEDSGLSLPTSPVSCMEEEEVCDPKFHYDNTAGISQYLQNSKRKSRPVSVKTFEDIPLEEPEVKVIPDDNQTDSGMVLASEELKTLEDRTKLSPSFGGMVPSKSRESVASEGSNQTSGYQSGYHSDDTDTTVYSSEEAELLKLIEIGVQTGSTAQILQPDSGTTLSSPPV
T1 sequence (P35968 whole entry): as the sequence (P35968 whole entry, looked up) above

By inhibition is commonly meant the drop in the measured response relative to a control, in per cent. `Cn1cc(CC2C(=O)NN=C2c2nccs2)c2ccccc21` (stereo not drawn) had an inhibition in assay [1] of 5%.
The IC50 is the midpoint of a concentration-inhibition curve. Consider `Cn1cc(/C=C2\C(=O)NN=C2c2nccs2)c2cc3c(cc21)OCO3`, for which the inhibition in assay [2] was 75%; in assay [3], 90%; in assay [4] it was 55%; in assay [6] it was 44%; in assay [8], 25%; in assay [9] it was 13%. For the same molecule, the inhibition came out at 66% in assay [10] and 63% in [11]. Moreover, the IC50 in assay [5] is 32 nM; in assay [7] it was greater than 100000 nM. In addition, the result with SVR was Active.
Regarding `Cn1cc(/C=C2\C(=O)N(c3ccccc3)N=C2c2cnccn2)c2ccccc21`, the inhibition in assay [1] was determined as 23%.
